# Source: ChEMBL document CHEMBL1147169, “From pyrroles to 1-oxo-2,3,4,9-tetrahydro-1H-beta-carbolines: a new class of orally bioavailable mGluR1 antagonists” (Bioorg Med Chem Lett, 2007)
# Key:
# [1] = Cmax in rat; type: ADME, organism-based; details: in vivo
# How it was run: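 Maximum plasma concentration (ng/ml) measured after oral administration in rat.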
# [2] = molecular target: Metabotropic glutamate receptor 1 (Rattus norvegicus, UniProt P23385); experiment: Antagonist activity at rat mGluR1a expressed in CHO cells assessed as inhibition of intracellular calcium ion mobilization by FLIPR assay; type: functional, cell-based
# Metabotropic glutamate receptor 1, sequence (P23385 whole entry): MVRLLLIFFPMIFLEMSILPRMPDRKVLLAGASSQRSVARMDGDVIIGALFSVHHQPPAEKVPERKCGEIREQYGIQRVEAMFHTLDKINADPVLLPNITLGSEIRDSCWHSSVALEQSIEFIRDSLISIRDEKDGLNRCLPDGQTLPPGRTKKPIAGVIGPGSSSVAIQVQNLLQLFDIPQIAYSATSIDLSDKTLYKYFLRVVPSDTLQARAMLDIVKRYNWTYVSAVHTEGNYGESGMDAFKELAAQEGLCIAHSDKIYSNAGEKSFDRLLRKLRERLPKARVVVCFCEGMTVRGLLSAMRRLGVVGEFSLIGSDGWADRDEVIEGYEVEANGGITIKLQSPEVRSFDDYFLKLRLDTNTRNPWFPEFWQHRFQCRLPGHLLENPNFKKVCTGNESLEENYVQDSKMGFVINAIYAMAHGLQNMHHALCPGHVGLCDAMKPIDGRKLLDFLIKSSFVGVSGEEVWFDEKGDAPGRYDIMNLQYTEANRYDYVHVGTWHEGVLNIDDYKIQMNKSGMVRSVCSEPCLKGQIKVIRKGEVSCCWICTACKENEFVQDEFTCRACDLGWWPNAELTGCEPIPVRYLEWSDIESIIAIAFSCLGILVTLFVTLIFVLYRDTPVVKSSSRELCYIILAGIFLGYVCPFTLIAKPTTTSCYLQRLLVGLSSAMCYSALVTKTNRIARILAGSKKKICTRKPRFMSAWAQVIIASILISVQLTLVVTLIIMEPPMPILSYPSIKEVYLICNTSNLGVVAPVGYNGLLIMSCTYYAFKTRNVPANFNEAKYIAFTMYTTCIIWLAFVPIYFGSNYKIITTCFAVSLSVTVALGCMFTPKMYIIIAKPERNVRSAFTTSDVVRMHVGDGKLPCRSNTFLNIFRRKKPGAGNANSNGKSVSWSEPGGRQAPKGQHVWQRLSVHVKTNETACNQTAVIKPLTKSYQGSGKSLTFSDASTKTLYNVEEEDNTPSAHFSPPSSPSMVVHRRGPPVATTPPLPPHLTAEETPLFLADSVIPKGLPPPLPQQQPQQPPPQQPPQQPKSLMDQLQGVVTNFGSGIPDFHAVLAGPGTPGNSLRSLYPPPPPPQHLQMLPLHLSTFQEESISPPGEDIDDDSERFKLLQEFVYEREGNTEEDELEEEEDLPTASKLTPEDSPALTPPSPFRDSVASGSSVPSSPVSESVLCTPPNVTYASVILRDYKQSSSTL
# [3] = Plasma clearance in rat; type: ADME, organism-based
# [4] = Oral bioavailability in rat; type: ADME, organism-based; details: in vivo
# [5] = Oral bioavailability in rat at 5 mg/kg, po; type: ADME, organism-based; details: in vivo
# [6] = Oral bioavailability in rat at 1 mg/kg, po; type: ADME, organism-based; details: in vivo
# Mus musculus [7] = experiment: Reduction of inflammatory pain in late phase of formalin-induced mouse at 10 mg/kg, po; type: ADME, organism-based; set-up: dose 10 mg/kg, route oral; details: in vivo
# How it was run: (§1)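 Mice given compound po at 10 or 30 mg/kg, 30 min before 20 µl 1% formalin into left hind paw; nociceptive behaviour time (s) scored in early phase (0–5 min) and late phase (20–60 min); n = 8-19; significance p < 0.05 / p < 0.01 versus vehicle.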
# Mus musculus [8] = experiment: Reduction of inflammatory pain in late phase of formalin-induced mouse at 30 mg/kg, po; type: ADME, organism-based; set-up: dose 30 mg/kg, route oral; details: in vivo; how it was run: as §1
# Mus musculus [9] = experiment: Reduction of inflammatory pain in early phase of formalin-induced mouse at 30 mg/kg, po; type: ADME, organism-based; set-up: dose 30 mg/kg, route oral; details: in vivo; how it was run: as §1
# Rattus norvegicus = experiment: Ratio of drug level in rat from brain to plasma at 3 mg/kg, iv after 1 hr; details: in vivo
IC50 [2] [nM],SMILES,other results
71,O=C(NC12CC3CC(CC(C3)C1)C2)c1ccc2[nH]c3c(c2c1)CCNC3=O,Cmax [1]: 37 ng/mL; clearance [3]: 54 mL/min/kg; bioavailability [4]: 12%
93,O=C(NC1C2CC3CC(C2)CC1C3)c1ccc2[nH]c3c(c2c1)CCNC3=O (centres undefined),–
683,O=C1NCc2c1[nH]c1ccc(OCc3ccccc3)cc21,–
1020,O=C1NN=CC2c3cc(OCc4ccccc4)ccc3NC12 (centres undefined),–
16,CCCOC(=O)c1[nH]c(C)c(C(=O)O[C@@H](C)C(C)(C)C)c1C,–
3980,O=C1NCCc2c1[nH]c1cccc(OCc3ccccc3)c21,–
> 10000,c1ccc(COc2ccc3[nH]c4c(c3c2)CCNC4)cc1,–
> 10000,c1ccc(COc2ccc3c(c2)C2CCNCC2N3)cc1 (centres undefined),–
> 10000,O=C1CCCc2c1[nH]c1ccc(OCc3ccccc3)cc21,–
> 10000,CC(NC(=O)c1ccc2[nH]c3c(c2c1)CCNC3=O)C(C)(C)C (centres undefined),–
120,CC(N(C)C(=O)c1ccc2[nH]c3c(c2c1)CCNC3=O)C(C)(C)C (centres undefined),–
226,O=C(NC1CC2CCC1C2)c1ccc2[nH]c3c(c2c1)CCNC3=O (centres undefined),–
104,O=C1NCCc2c1[nH]c1ccc(OCc3ccccc3)cc21,bioavailability [5]: 9%; bioavailability [6]: 0%; Cmax [1]: 145 ng/mL
312,O=C(NCC12CC3CC(CC(C3)C1)C2)c1ccc2[nH]c3c(c2c1)CCNC3=O,–
4660,O=C(Nc1ccc2[nH]c3c(c2c1)CCNC3=O)NC12CC3CC(CC(C3)C1)C2,–
5560,O=C1NCCc2c1[nH]c1ccc(OCC3CCCCC3)cc21,–
1040,O=C(Nc1ccccc1)c1ccc2[nH]c3c(c2c1)CCNC3=O,–
71,O=C1NCCc2c1[nH]c1ccc(NC(=O)C34CC5CC(CC(C5)C3)C4)cc21,clearance [3]: 52 mL/min/kg
4070,O=C1NCCc2c1[nH]c1ccc(Oc3ccccc3)cc21,–
1670,O=C1NCCC2c3cc(OCc4ccccc4)ccc3NC12 (centres undefined),–
167,Cc1cc2[nH]c3c(c2cc1OCc1ccccc1)CCNC3=O,Cmax [1]: 264 ng/mL; Activity (Mus musculus [7]): Active; Activity (Mus musculus [8]): Active; bioavailability [4]: 36%; Activity (Mus musculus [9]): Active; Ratio (Rattus norvegicus): 6.1
2850,O=C1NCCc2c1[nH]c1cc(OCc3ccccc3)ccc21,–
> 10000,O=C1NCCc2c1[nH]c1ccc(O)cc21,–
239,CC(Oc1ccc2[nH]c3c(c2c1)CCNC3=O)C(C)(C)C (centres undefined),–
380,CC(Oc1ccc2[nH]c3c(c2c1)CCNC3=O)c1ccccc1 (centres undefined),–
> 10000,COc1ccc2[nH]c3c(c2c1)CCNC3=O,–
